Among the data in ChEMBL document CHEMBL3593179, “Benzoic acid derivatives with improved antifungal activity: Design, synthesis, structure-activity relationship (SAR) and CYP53 docking studies” (2015) are inhibition values, retold here.

The source made the active and inactive calls. No cut-off for these calls is given here.

For one test, the system named is Aspergillus niger. The test can be described thus: Antifungal activity against Aspergillus niger N402 cspA1 at 100 uM by growth based assay. Format: functional. In a few lines:
(§1)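 Mycelial discs cut from 5-day-old cultures were placed centrally on MEA (Blakeslee's formula) agar plates containing inhibitor at 0.1 mM final concentration or solvent control. Plates were incubated at 28°C and growth was scored daily. Radial growth rate (RGR) and initial growth inhibition (IGI) were derived and expressed as percent of the matching solvent control. Each compound was tested in triplicate.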
For orientation: inhibition means the relative decrease from the control value, in per cent. For the compound `O=C(O)c1ccc(-c2cc(F)c(F)cc2F)cc1`, the inhibition result was “Active”.

In the case of `O=C(O)c1ccc(-c2cccs2)cc1`, the inhibition result is “Active”. As for `O=C(O)c1ccc(-n2cccc2)cc1`, the inhibition result was “Active”. Regarding `O=C(O)c1ccc(-c2ccc(F)cc2)cc1`, the inhibition result was “Active”. `O=C(O)c1ccc(-c2ccc(Cl)c(F)c2)cc1`: 100 µM produced 30% inhibition. In the case of `O=C(O)c1ccc(N2CCCC2)cc1Cl`, the inhibition entry is “Active”. For `O=C(O)c1ccc(-c2cccc(F)c2)cc1`, the inhibition entry is “Active”. Still for that read-out and setting: then `O=C(O)c1ccc(-c2ccc(Cl)c(Cl)c2)cc1`, with “inactive”; and `O=C(O)c1ccc(-c2ccc(Cl)cc2)cc1`, with “inactive”.

The subject of a further test is Curvularia lunata. Briefly: Antifungal activity against Cochliobolus lunatus strain MUCL 38696 at 100 uM by growth based assay. Format: functional, organism-based. In a few lines:
as §1
Regarding `O=C(O)c1ccc(-c2cc(F)c(F)cc2F)cc1`, the inhibition entry was “Active”.

With `Cc1cc(C(=O)O)ccc1-n1c(C)ccc1C`, the inhibition entry was “inactive”. As for `O=C(O)c1ccc(N2CCCC2=O)cc1`, the inhibition result is “inactive”.

`O=C(O)c1ccc2ccccc2c1`: the inhibition entry is “inactive”. On to `O=C(O)c1ccc(-c2cccs2)cc1`, for which the inhibition result is “Active”.

In the case of `Cc1ccn(-c2ccc(C(=O)O)c(Cl)c2)n1`, the inhibition result was “inactive”.

In the case of `O=C(O)c1ncc(N2CCCC2)cc1Cl`, the inhibition result was “inactive”. Turning to `O=C(O)c1ccc(N2CCCC2)nc1`, the inhibition result is “inactive”. For `O=C(O)c1ccc(N2CCCC2)cc1`, the inhibition result is “inactive”. Consider `O=C(O)c1ccc(C(=O)O)cc1`, for which the inhibition entry is “inactive”.

Turning to `O=C(O)c1ccc(-n2cccc2)cc1`, the inhibition result was “Active”. `O=C(O)c1ccc(-c2ccc(F)cc2)cc1`: the inhibition entry is “Active”.

`O=C(O)c1ccc(F)cc1`: the inhibition entry is “inactive”. For `O=C(O)c1ccc(N2CCCCC2)cc1Cl`, the inhibition entry was “inactive”. With `O=C(O)c1ccc(CN2CCCC2)cc1`, the inhibition entry is “inactive”. Consider `O=C(O)c1ccc(-c2ccc(Cl)c(F)c2)cc1`, for which the inhibition entry is “Active”. Consider `Cc1cc(C=O)c(C)n1-c1ccc(C(=O)O)cc1`, for which the inhibition result was “inactive”. For the compound `Cc1cc(C)n(-c2ccc(S(=O)(=O)O)cc2)n1`, the inhibition entry was “inactive”. On to `O=S(=O)(O)c1cc[n+](-c2ccc(Cl)cc2)cc1`, for which the inhibition entry was “inactive”.

With `Cc1ccc(C)n1-c1ccc(C(=O)O)cc1`, the inhibition result is “inactive”. For `O=C(O)c1ccc(-c2ccsc2)cc1`, the inhibition entry is “Active”.

In the case of `CC(=O)c1cc(C)n(-c2ccc(C(=O)O)cc2)c1C`, the inhibition result was “inactive”.

With `Cc1cc(C)n(-c2ccc(C(=O)O)cc2)n1`, the inhibition result is “inactive”. Still for that read-out and setting: the value for `O=C(O)c1ccc(C2CCCCC2)cc1` was “inactive”; that for `O=C(O)c1ccc(-c2ccc(C(=O)O)cc2)cc1` was “inactive”. As for `O=C(O)c1ccc(N2CCCC2)cc1Cl`, the inhibition entry is “inactive”. Same read-out and setting: then `Cn1ccc(-c2ccc(C(=O)O)cc2)n1`, with “inactive”; and `O=C(O)c1ccc(-c2cccc(F)c2)cc1`, with “Active”; and `CC1CCN(c2ccc(C(=O)O)cc2)CC1`, with “Active”.

A further test concerns Pleurotus ostreatus. Briefly: Antifungal activity against Pleurotus ostreatus Plo5 at 100 uM by growth based assay. It is filed as functional. The method in brief: as §1
With `O=C(O)c1ccc(-c2cccs2)cc1`, the inhibition result was “Active”.

Take `O=C(O)c1ccc(-n2cccc2)cc1`: the inhibition entry was “inactive”. `O=C(O)c1ccc(-c2ccc(F)cc2)cc1` displayed an inhibition at 100 µM of 75%.

The compound `O=C(O)c1ccc(-c2ccc(Cl)c(F)c2)cc1` showed an inhibition at 100 µM of 75%. In the case of `Cc1cc(C(=O)O)ccc1-n1cccc1`, the inhibition result is “inactive”. Turning to `O=C(O)c1ccc(-c2ccsc2)cc1`, the inhibition at 100 µM came to 75%.
